The species entered for series [1] is Mus musculus. The series can be described thus: Vasodilation effect in C57BL/6 mouse assessed as increase in blood flow relative to baseline. The series is classed as functional, organism-based. The method, boiled down: (§1)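 Male C57BL/6 mice, 8-10 weeks, ~25 g, anesthetized with Nembutal ip (80 mg/kg). After 10 min, ear blood flow was recorded by laser Doppler imaging: 3 min baseline, then ip dosing (5 mL/kg) through a preinserted syringe, reading ~15 min. Vehicle was PBS, 40% HPBCD or 0.5% methylcellulose. Result expressed as % change in perfusion over baseline.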

Series [2] deals with Hydroxycarboxylic acid receptor 3 (Homo sapiens) (UniProt P49019). In words: Agonist activity against GPR109b assessed as forskolin-induced cAMP accumulation relative to nicotinic acid. Type of series: functional. On the technique in general: cAMP levels reflect the balance of adenylyl cyclase and phosphodiesterase activity.
Sequence of Hydroxycarboxylic acid receptor 3 (Homo sapiens) (P49019 whole entry): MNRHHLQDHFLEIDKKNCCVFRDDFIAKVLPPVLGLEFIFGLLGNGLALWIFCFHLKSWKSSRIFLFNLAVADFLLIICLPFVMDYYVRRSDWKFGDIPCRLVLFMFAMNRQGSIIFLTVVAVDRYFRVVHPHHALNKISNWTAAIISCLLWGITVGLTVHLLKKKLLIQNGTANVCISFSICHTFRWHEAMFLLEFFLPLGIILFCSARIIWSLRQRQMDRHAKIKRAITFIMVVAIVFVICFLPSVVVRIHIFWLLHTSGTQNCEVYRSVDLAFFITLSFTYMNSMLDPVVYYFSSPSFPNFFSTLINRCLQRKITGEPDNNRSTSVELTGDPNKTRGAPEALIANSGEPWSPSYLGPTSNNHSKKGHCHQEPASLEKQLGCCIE
The species named for series [3] is Mus musculus. The series can be described thus: Inhibition of PGD2-induced vasodilation response in C57BL/6 mouse assessed as blood flow. The series is classed as functional, organism-based. The method, boiled down: as §1
Series [4] is filed under the species Mus musculus. In words: Inhibition of nicotinic acid-induced vasodilation response in C57BL/6 mouse assessed as blood flow. Type of series: functional, organism-based. The method in brief:
as §1

The subject of series [5] is Mus musculus. In words: Reduction in plasma FFA level in ip dosed C57BL/6 mouse. The series is classed as functional. To be noted: C57BL/6, Plasma. The method, boiled down:
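Male C57BL/6 mice, at least 8 weeks old, fasted 16 h, then dosed ip in saline. Plasma FFA was measured by an enzymatic NEFA assay, and compound levels in the same plasma by LC-MS/MS.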

Series [6] relates to Adipocyte. The series can be described thus: Inhibition isoproterenol-stimulated lipolysis in human adipocytes.
A short description of series [7]: Volume of distribution in C57BL/6 mouse at 5 mg/kg, iv and 10 mg/kg, po. The series is classed as ADME, organism-based. To be noted: in vivo. The method in brief: (§2)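 Male C57BL/6 mice dosed IV at 5.0 mg/kg in PBS, or by oral gavage at 10 mg/kg in PBS. Clearance is blood clearance. Cmax and Tmax come from oral dosing. Half-life is terminal. Oral bioavailability is also reported.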

Series [8] is described as follows: Half life in C57BL/6 mouse at 5 mg/kg, iv and 10 mg/kg, po. The series is classed as ADME, organism-based. To be noted: in vivo. The method, boiled down: as §2
Series [9] is described as follows: Oral bioavailability in C57BL/6 mouse at 10 mg/kg, po. Type of series: ADME, organism-based. As to conditions: in vivo. The method in brief:
as §2

Series [10] is described as follows: Cmax in C57BL/6 mouse at 5 mg/kg, iv and 10 mg/kg, po. Type of series: ADME, organism-based. To be noted: in vivo. The method in brief:
as §2

Series [11] in a line: Tmax in C57BL/6 mouse at 5 mg/kg, iv and 10 mg/kg, po. As to conditions: in vivo. Type of series: ADME, organism-based. The method, boiled down: as §2

The source made the active and inactive calls. No cut-off for these calls is given here.

Take `O=C(O)c1n[nH]c2c1CCC2`: the Activity entry in series [1] was “Dose-dependent effect”.

`C1Cc2[nH]nc(-c3nn[nH]n3)c2C1`: the result in [2] and in series [3] was inactive. Also, the result in series [4] was Active. Besides, the 50% effect level in series [5] (ED50) was put at a dose of 3.1 mg/kg. Further, the IC50 in series [6] came out at 3.1 µM.

With `C1Cc2[nH]nc(-c3nnn[nH]3)c2C1`, the Vd in series [7] is 13 L/kg. The half-life in [8] was 10 h. The molecule also came in with a bioavailability in series [9] of 93%. Further, the Cmax in series [10] was found to be 16 µM. Besides, the Tmax in series [11] stood at 4.98 min.

In the case of `O=C(O)c1cccnc1` [NIACIN], the ED50 in series [5] worked out at 9.7 mg/kg.

The term ED50 denotes the midpoint of the dose-response relation. A higher ED50 goes with weaker potency. What is called IC50 is the midpoint of a concentration-inhibition curve. Higher therefore signals weaker potency. A word on the half-life: it is how long it takes for the measured level to halve. As a reminder, the bioavailability is the share of a dose that reaches the circulation, judged against a reference dose that is usually intravenous. Lower therefore signals poor availability. A word on the Cmax: it is the peak of the concentration-time curve. Broadly, the Tmax is the time from dosing to the highest level.

These data come from ChEMBL document CHEMBL1156568, “3-(1H-tetrazol-5-yl)-1,4,5,6-tetrahydro-cyclopentapyrazole (MK-0354): a partial agonist of the nicotinic acid receptor, G-protein coupled receptor 109a, with antilipolytic but no vasodilatory activity in mice” (J Med Chem, 2008).
